Screening data: PubChem BioAssay, several laboratories
This is one part of a sample in which hits are shown more often than they occur.
HSF1 inhib: HSF1 inhibitors in luciferase reporter cells, primary screen, cell-based, NIH3T3, luminescence | NIH3T3-HGL HSE-luciferase, MG132-induced, luminescence 8 h; stronger effect = lower value | activity change, negative = inhibition, % at 7.5 µM (by protocol) | 300,000 compounds, 0.77% hits | AID 2098, 2009;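 active = more than half of replicate wells show activity change below -50%, luminescence cut by over half; inconclusive = some wells, but at most half, below -50%; inactive = no replicate well below -50%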;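 also: luciferase reports HSF-1 transcriptional activity via heat shock element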
L major viab: Leishmania major promastigote growth inhibition, primary screen; Leishmania major promastigotes, resazurin fluorescence viability; inhibition, % at 10 µM; 200,000 compounds, 9% hits; in the data active = inhibition above about 50%;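 also: promastigotes grown with compound for 44 hours at 28 °C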
Hsp70 act: Hsp70 transcriptional activators, primary screen, cell-based, HeLa, Hsp70 promoter luciferase, luminescence, 10 µM; HeLa Hsp70 promoter luciferase reporter; scaled: vehicle 0, proteasome-inhibitor control 100%; activation, % at 10 µM; 200,000 compounds, 0.04% hits; AID 1203, 2008;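 active = activation above the mean across all tested compounds plus 3 SD, cutoff set per campaign, cut at about 5.5% in these data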
T cruzi repl: inhibitors of intracellular T. cruzi growth, primary screen, luminescence, NIH3T3 host cells. T. cruzi beta-gal in NIH3T3, 90 h. inhibition, % (no concentration beside the values). 300,000 compounds, 1.4% hits. AID 1885, 2009;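 active = mean inhibition across valid replicates above about 55%, limit read from the data; inconclusive = mean below that limit but half or more replicates reach it; inactive = mean below it, under half of replicates reach it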;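 also: signal also drops with host cell toxicity which is not excluded here; higher percent means less beta-gal luminescence so fewer parasites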
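Assay system: NIH/3T3 host cells with β-galactosidase reporter T. cruzi; input: 5,000 host fibroblasts per well; compound: single 50 nL compound addition per well in DMSO; timing: ≥90 h infection period, 3 h prior cell attachment; measured by: GalScreen β-gal luminescence, detergent lysis, 60 min; evaluation: percent inhibition of parasite-derived β-gal signal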
HSF1 activator: HSF-1 activators, primary screen, NIH3T3-HGL cells, MG132 stress, luminescence, single point; AID 504408, 2011; 300,000 compounds, 1.7% hits; NIH3T3-HGL HSF-1 luciferase reporter, 8 h; 100% = twice DMSO control signal; activation, % at 9 µM;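 active = mean replicate activation of at least 50% with a set share of replicates each reaching 50%; inconclusive = only one of those two conditions met; inactive = mean below 50% and too few replicates reaching it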
Each line names hits and unclear results; the compound was inactive in the other large screens.

O=C(N/N=C1/CN2CCC1CC2)c1cc2ccccc2cc1O	L major viab 91.6
C=CCN1C(=O)/C(=C/c2cc(C)n(-c3ccccn3)c2C)C(=O)NC1=S	L major viab 95.8
CN1C(=O)N(C)C(=O)C(CCc2ccncc2)(Cc2ccc3c(c2)OCO3)C1=O	L major viab 64.9
CC1=CC(C)C(COC(N)=O)(COC(N)=O)C(C)C1 (stereo unspecified)	none
CCC(=Nc1ccccc1NC(C)=O)c1c(O)n(C)c(=O)n(C)c1=O	none
Cc1oc(-c2ccccc2F)nc1CS(=O)CC(=O)N1CCC2(CC1)OCCO2 (stereo unspecified)	none
CCN(CC)C(=O)c1ccc(NC(=O)c2cc(S(=O)(=O)N3CCCCCC3)ccc2OC)cc1	none (no result: L major viab, Hsp70 act)
CC(=O)c1c(C)n(CCCOC(C)C)c2ccc(O)cc12	HSF1 inhib -55.9
CC(NCc1ccc(Cl)cc1)C(O)c1ccccc1 (stereo unspecified)	L major viab 87.0
Cc1cc(C)cc(N2C(=O)NC(=O)/C(=C\C=C\c3ccco3)C2=O)c1	L major viab 99.2, HSF1 activator inconclusive
O=C1/C(=C/c2ccc([N+](=O)[O-])cc2)N2CCC1CC2	none
Cc1ccc2c(c1)C1CN(C)CCC1N2C(=O)COc1ccc(S(=O)(=O)N2CCOCC2)cc1 (stereo unspecified)	none
O=c1[nH]c(O)c(/C=C2\C=NN=C2c2ccccc2)c(=O)[nH]1	none
CCCCCc1nc2ccccc2c(=O)n1-c1ccccc1[N+](=O)[O-]	L major viab 50.9
CC(C)OCC(O)CN1CC2C[C@@H](C1)Cn1c2cccc1=O (stereo partly specified)	none (no result: L major viab, Hsp70 act)
COc1ccc(CCNCc2ccc(Br)cc2)cc1OC	HSF1 activator 51.2 (no result: L major viab, Hsp70 act)
CCC(=NCCC(c1ccccc1)c1ccccc1)c1c(O)[nH]c(=O)[nH]c1=O	L major viab 71.8
O=C1CCCN1c1ccc(S(=O)(=O)O)cc1 (tested in a mixture with another compound)	none
O=C(c1cc(C(=O)NCc2ccccc2)c(=O)n(Cc2ccccc2)c1)c1cc(Cl)ccc1O	L major viab 97.9
COC(=O)C1=C(c2cc3ccccc3s2)C[C@@H]2CC[C@H]1N2C(=O)NCC1CC1	none (no result: L major viab, Hsp70 act)
O=c1[nH]c(O)c(C=Nc2ccccc2Oc2ccccc2)c(=O)[nH]1	none (no result: L major viab, Hsp70 act)
CCCCN(Cc1ccccc1)C1CCN(CCc2ccccc2)CC1	L major viab 90.5
COC(=O)C1=C(c2ccccc2)C[C@@H]2CC[C@H]1N2C(=O)N1CCC(O)CC1	none (no result: L major viab, Hsp70 act)
CCOP(=O)(C#CC(C)(C)C)C(O)(c1ccccc1)C(F)(F)F (stereo unspecified)	none
O=C(NCc1ccccc1)c1cccn(Cc2ccccc2)c1=O	none (no result: L major viab, Hsp70 act)
CCC12CN3CC(CC)(CN(C1)C3c1cccnc1)C2=O (stereo unspecified)	none
CCOc1ccc(N2C(=O)/C(=C/c3ccco3)C(=O)NC2=S)cc1	none (no result: L major viab, Hsp70 act)
CC(NCc1ccc(Cl)cc1Cl)C(O)c1ccccc1 (stereo unspecified)	L major viab 64.4
Cc1cc(/C=C2/C(=O)NC(=O)N(C)C2=O)c(C)n1-c1ccccc1	none
C=COCCn1c(C)c(C(C)=O)c2cc(O)ccc21	none
CN1CCN(C(=O)COc2ccc3ccccc3c2)CC1	none (no result: L major viab, Hsp70 act)
OC(CNC1CCCCCCC1)c1ccccc1 (stereo unspecified)	none
CCOC(=O)C1CCN(/C=C2\C(=O)NC(=S)N(CC)C2=O)CC1	L major viab 75.9
CNC(=S)N1CCn2cccc2C1c1cccnc1 (stereo unspecified)	L major viab 67.9
COc1ccc(CC2(CCc3ccncc3)C(=O)NC(=O)NC2=O)c(OC)c1	none
O=C(COc1ccc2ccccc2c1)N1CCN(CC2CC3C=CC2C3)CC1 (stereo unspecified)	L major viab 57.6
COc1ccc(N2CCN(CCc3ccncc3)CC2)cc1	none (no result: L major viab, Hsp70 act)
O=[N+]([O-])c1ccc(N2CCCC2)cc1N/N=C1\CN2CCC1CC2	none
CCc1ccc(-n2c(O)c(C(C)=O)c(=O)[nH]c2=O)cc1 (tested in a mixture with another compound)	none (no result: L major viab, Hsp70 act)
CN(CC1COc2ccccc2O1)c1nc(-c2cccnc2)nc2ccccc12 (stereo unspecified)	L major viab 68.8, T cruzi repl inconclusive
CN1CCN(C(=O)COc2ccc(-c3nc4ccccc4s3)cc2)CC1	L major viab 100.3
C=Cn1c(P(=S)(N2CCOCC2)N2CCOCC2)cc2c1CCCC2	none
Cc1cccc(N2C(=O)NC(=O)/C(=C\c3cc(C)n(-c4sc5c(c4C#N)CCCC5)c3C)C2=O)c1C	none
CCCCCSc1cc(O)c(C(CNC)C(C)C)cc1OC (stereo unspecified)	L major viab 100.5
CN(C)CCN=Cc1c(O)n(-c2cccc(C(F)(F)F)c2)c(=O)[nH]c1=O	none
COCCCn1c(N)c(C(=O)OC(C)COC)c2nc3ccccc3nc21 (stereo unspecified)	none
CCc1ccc(N2C(=O)NC(=O)/C(=C\C=C\c3ccco3)C2=O)cc1	none (no result: L major viab, Hsp70 act)
Cc1c2ccncc2c(C)c2c1[nH]c1ccccc12	L major viab 100.3
Cn1c(=O)c2c(nc(N/N=C/c3c(O)n(-c4ccccc4)c(=S)[nH]c3=O)n2C)n(C)c1=O	none
CCN1CCC2(CCNC2)C1 (stereo unspecified)	none
CS(=O)(=O)NNP(=O)(NNS(C)(=O)=O)NC(=O)c1ccc(Br)cc1	none (no result: L major viab, Hsp70 act)
CN(C)C1=NC(N(C)C)=NP(N(C)C)(N(C)C)=N1	none
COC(=O)C1=C(c2cc3ccccc3s2)C[C@@H]2CC[C@H]1N2C(=O)NCc1ccc(C(F)(F)F)cc1	T cruzi repl 57.4 (no result: L major viab, Hsp70 act)
CCOC(=O)C1CCN(/C=C2/C(=O)NC(=O)N(c3cccc(C)c3C)C2=O)CC1	L major viab 54.4
Cc1cccc(-n2c(O)c(C=NCc3cccnc3)c(=O)[nH]c2=O)c1C	none
c1ccc2c(CN3CCCCCC3)c[nH]c2c1	L major viab 56.6
CC1=C2[C@@H]3OC(=O)[C@H](C)C3CC[C@@]2(C)C=CC1=O (stereo partly specified)	none (no result: L major viab, Hsp70 act)
COC(=O)c1ccc(CN2CCN(Cc3ccccc3)CC2)cc1	L major viab 93.4
CCN(CC)C(=O)c1ccc(NC(=O)COc2ccc([N+](=O)[O-])cc2Cl)cc1	L major viab 50.1
O=C(Cc1cccs1)N1CCC2(CC1)OCCO2	none
CC[N+](CC)(CC#CCO)CC#Cc1ccccc1	none
